Experimental data published in ChEMBL document CHEMBL1143938, “Synthesis and antiviral activities of novel chiral cyanoacrylate derivatives with (E) configuration” (2008).
Activity calls are given as the source filed them. The calls are words filed in the database; no cut-off is given here.

Legend:
Tobacco mosaic virus [1] = test: Antiviral activity against TMV-infected tobacco leaves assessed as protection against viral infection at 500 mg/L; assay type: functional
Nicotiana tabacum [2] = test: Stimulation of peroxidase activity in Nicotiana tabacum after 5 days
Nicotiana tabacum [3] = test: Effect on accumulation of PR1a mRNA in tobacco leaf on day 2; assay type: functional, organism-based
Summary of the method: (§1)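 Leaf RNA came from water-, TMV- and treated-plus-TMV tobacco. PR-1a and PR-5 were amplified by semi-quantitative PCR (annealing 58 °C; 1.5% agarose, ethidium bromide) and by real-time PCR. Real-time values were taken relative to β-actin by ΔΔCT, n = 4, in triplicate.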

Nicotiana tabacum [4] = test: Effect on accumulation of PR5 mRNA in tobacco leaf after 12 hrs; assay type: functional, organism-based; summary of the method: as §1
Tobacco mosaic virus [5] = test: Antiviral activity against TMV-infected tobacco leaves assessed as viral inactivation at 500 mg/L; assay type: functional
Nicotiana tabacum [6] = test: Effect on accumulation of PR5 mRNA in tobacco leaf upto […] after 1 day; assay type: functional, organism-based; summary of the method: as §1
Nicotiana tabacum [7] = test: Stimulation of leaf size in Nicotiana tabacum relative to water treated control; assay type: functional, organism-based
Nicotiana tabacum [8] = test: Effect on accumulation of PR1a mRNA in tobacco leaf upto […] after 1 day; assay type: functional, organism-based; summary of the method: as §1
Tobacco mosaic virus [9] = test: Antiviral activity against TMV-infected tobacco leaves assessed as curative effect against viral disease at 500 mg/L; assay type: functional
Nicotiana tabacum [10] = test: Stimulation of L-phenylalanine ammonia-lyase level in Nicotiana tabacum assessed as per mg of protein after 7 days; assay type: functional
Summary of the method: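 TMV-inoculated Nicotiana tabacum treated at 500 ppm and sampled at 1, 3, 5 and 7 days. Water and TMV-only treatments served as controls. Leaves were homogenized on ice in 5 mM 2-mercaptoethanol-boric acid buffer (pH 8.8) and centrifuged, and enzyme activity was read in the supernatant. PAL was expressed per mg protein. Means of n = 3, with one-way ANOVA and LSD.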

SMILES	Activity (Tobacco mosaic virus [1]) [%]	Activity (Nicotiana tabacum [2])	Activity (Nicotiana tabacum [3])	Activity (Nicotiana tabacum [4])	Activity (Tobacco mosaic virus [5]) [%]	Activity (Nicotiana tabacum [6])	Activity (Nicotiana tabacum [7])	Activity (Nicotiana tabacum [8])	Activity (Tobacco mosaic virus [9]) [%]	Activity (Nicotiana tabacum [10]) [EU/mg]
CCOC(=O)/C(C#N)=C(\NCc1ccccc1)N[C@H](C)c1ccc(F)cc1	65.7	Active	Active	Active	49.5	Active	Active	Active	64	5.88
CNCC(=O)N[C@@H](CO)C(=O)N[C@H]1C(O)[C@@H](O)[C@H](n2ccc(N)nc2=O)O[C@@H]1C(N)=O (single isomer, unassigned) [NINGNANMYCIN]	100				50				57.8	
